Screens: PubChem, several laboratories
Compounds with a hit are over-represented: about 1.8% of the library has one in this group of screens.
CSN inh – blocks human CSN-mediated cullin deneddylation. Purified CSN, SCF-Nedd8-OG deneddylation, fluorescence polarization. inhibition, % at 12.5 µM. Q92905. AID 651999. actives 0.38% (n = 360,000);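 active = pattern-corrected inhibition above about 35%, with an unprinted fluorescence ratio check between 0.5 and 1.5, limit read from the data, passing the limit was not always enough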
Target sequence (Q92905 whole entry, looked up, one chain of several): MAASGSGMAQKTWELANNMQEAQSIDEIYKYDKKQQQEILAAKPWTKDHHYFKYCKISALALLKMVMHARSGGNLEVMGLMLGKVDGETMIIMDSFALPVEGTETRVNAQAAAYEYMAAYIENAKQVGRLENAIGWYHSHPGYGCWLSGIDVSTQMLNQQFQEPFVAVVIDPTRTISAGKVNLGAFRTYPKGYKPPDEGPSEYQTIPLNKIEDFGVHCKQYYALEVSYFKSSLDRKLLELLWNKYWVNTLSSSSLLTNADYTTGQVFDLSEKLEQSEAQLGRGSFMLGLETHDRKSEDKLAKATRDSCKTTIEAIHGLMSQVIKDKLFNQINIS
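Test system: purified human Csn5 enzyme expressed in HEK293T cells. Amount: 0.24 nM enzyme. Reagent: SCFSkp2-Nedd8OG substrate at 10 nM final. Schedule: 90 min incubation of compound, enzyme and substrate at room temperature. Detection: fluorescence polarization. Read-out: % inhibition of substrate cleavage by Csn5.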
Rpn11 inh – inhibitors of human proteasome Rpn11 | human 26S proteasome, Ub4-pepOG fluorescence polarization; 20S core pre-blocked with epoxomicin | actives 0.59% (n = 360,000) | O00487 | calls only at 20 µM;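 active = inhibition at 20 µM, scaled to each plate's controls, above about 33%, limit read from the data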
SENP1 FRET inh – inhibitors of human SENP1 SUMO protease catalytic domain. actives 0.21% (n = 360,000). Q9P0U3. inhibition, % at 10 µM. recombinant SENP1 catalytic domain, CyPet-SUMO1-YPet FRET cleavage;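 active = inhibition at least 30% at 10 µM, raw YFP signal under a set limit, fluorescence ratio 0.5 to 1.5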
Target sequence (Q9P0U3 419-644 limits assumed): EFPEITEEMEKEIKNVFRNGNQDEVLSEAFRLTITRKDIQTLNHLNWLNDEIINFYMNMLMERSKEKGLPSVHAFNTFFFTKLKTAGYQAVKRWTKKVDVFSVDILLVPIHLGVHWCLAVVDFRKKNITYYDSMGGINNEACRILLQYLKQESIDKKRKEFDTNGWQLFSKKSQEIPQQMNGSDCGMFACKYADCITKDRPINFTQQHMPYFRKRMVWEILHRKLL
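Controls: no-enzyme wells low, DMSO-plus-enzyme wells high control. Test system: human recombinant His6-tagged SENP1 catalytic domain enzyme. Reagent: SFCypet-SUMO1-SFYpet FRET protein substrate, 25 nM final. Doses: one dose per compound, 10 µM, 0.5% DMSO. Detection: FRET, CFP and YFP emission. Timing: 50 min reaction at room temperature.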
UBC9 SUMO inh – blocks human SUMOylation mediated by UBC9; inhibition, % at 35 µM; actives 0.36% (n = 290,000); P63279; AID 2006; HTRF SUMOylation assay, SAE1/SAE2 + UBC9, in vitro; in the data active = inhibition above about 50%, passing the limit was not always enough
Target sequence (P63279 whole entry, looked up): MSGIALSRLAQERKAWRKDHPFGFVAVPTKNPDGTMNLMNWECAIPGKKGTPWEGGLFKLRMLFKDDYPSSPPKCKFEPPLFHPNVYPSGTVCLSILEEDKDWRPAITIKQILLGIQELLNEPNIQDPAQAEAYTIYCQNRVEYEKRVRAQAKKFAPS
HNF4A DNA FP – change in binding of human HNF4 alpha to DNA; HNF4a-FITC DNA binding, fluorescence polarization, 1 h; activity change, % at 10 µM; actives 0.3% (n = 360,000); AID 1224865; in the data active = activity change above about 30%, passing the limit was not always enough
TPT1 inh – blocks Candida albicans tRNA 2'-phosphotransferase | actives 0.81% (n = 300,000) | recombinant caTPT1, FP RNA substrate dephosphorylation | inhibition, % at 5 µM;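 active = inhibition above the mean of all tested compounds plus 3 SD, set per screening campaign, cut at about 24% in these data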
Rpn11 inh conf – confirmation of human proteasome Rpn11 inhibitors; shares compounds with Rpn11 inh; purified human 26S proteasome, Ub4-pepOG fluorescence polarization; proteasome pretreated with epoxomicin; inhibition, % at 20 µM; actives 29% (n = 1,900); AID 602318
MMP-2 inh – counter-screen for RPN11 inhibitors: inhibition of human MMP-2 | actives 4% (n = 1,900) | inhibition, % at 20 µM | recombinant MMP-2, FRET peptide cleavage fluorescence | AID 602330 | shares compounds with Rpn11 inh;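 note: human MMP-2 activated beforehand with APMA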
Thrombin FP – blocks bovine thrombin, flagging nonselective RPN11 hits; shares compounds with Rpn11 inh; bovine thrombin cleavage of Ub4-pepOG, fluorescence polarization; inhibition, % at 20 µM; actives 13% (n = 1,900); AID 602333;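 active = mean inhibition at least 40% at 20 µM, or signal 3 deviations below plate average, so some actives read negative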
Each line names hits and unclear results; the compound was inactive in the other large screens (follow-up assays come after a bar, where shown). Cut-off read from the data, not from the text of the source, unless noted: active = inhibition above about 40%; inactive = the rest.

COc1ccc(OC)c(N(C(=O)c2snc(C(N)=O)c2N)C(C(=O)NCC2CCCO2)c2ccc3ncccc3c2)c1 (stereo not given)	none
O=C(CN1CCN(c2ccccn2)CC1)NC1CCCC1	Rpn11 inh active | Rpn11 inh conf inactive | MMP-2 inh inactive | Thrombin FP 59
CCCN(CC1CC1)C(=O)COC(=O)c1ccc(CNS(=O)(=O)c2ccc(F)c(Cl)c2)cc1	none
CCC(=O)Nc1c(C#N)c2nc3ccccc3nc2n1-c1ccccc1C	none
Cc1ccc2ccc(C#N)cc2c1O	none (no result: UBC9 SUMO inh, TPT1 inh)
CC(=O)Nc1ccc(-c2ccnc3c2CC(C)(C(=O)NCc2ccc(F)c(F)c2)O3)cc1 (stereo not given)	none (no result: UBC9 SUMO inh, TPT1 inh)
COc1ccc(-c2ccc3sc4ccccc4c(=O)c3c2)cn1	Rpn11 inh active (no result: UBC9 SUMO inh) | Rpn11 inh conf inactive | MMP-2 inh inactive | Thrombin FP inactive
COc1ccc(C2=NN(c3ccccc3)C(c3ccc(OC)c(OC)c3)C2)cc1 (stereo not given)	none
CCC(=O)NC1CC2CCCC(C1)N2Cc1ccc(C)cc1 (stereo not given)	none
CC(=O)c1ccc(N2CCN(C(=O)Cc3cccs3)CC2)cc1	Rpn11 inh active, HNF4A DNA FP 87.6 | Rpn11 inh conf inactive | MMP-2 inh 50.0 | Thrombin FP inactive
CC(C)(C)NC(=O)C[C@H]1C[C@H](C(=O)N2CCCCC2)[C@@]2(CCc3ccccc3)c3[nH]c4cc(-c5ccco5)ccc4c3CCN2C1=O	Rpn11 inh active (no result: UBC9 SUMO inh, TPT1 inh) | Rpn11 inh conf inactive | MMP-2 inh inactive | Thrombin FP inactive
Cc1noc(C)c1NC(=O)N(C)C[C@@H]1Oc2ccc(NS(=O)(=O)c3c(C)noc3C)cc2C(=O)N([C@H](C)CO)C[C@H]1C	none (no result: UBC9 SUMO inh, TPT1 inh)
COc1ccc(CNC(=O)C2CCN(S(=O)(=O)c3ccc(Br)s3)CC2)cc1	none
CCOC(=O)CCC(=O)N1CCOCCN(C(=O)CCC(=O)OCC)CCOCC1	Rpn11 inh active | Rpn11 inh conf inactive | MMP-2 inh inactive | Thrombin FP inactive
Cc1ccc(C)c(S(=O)(=O)N2CCCOC2CNC(=O)C(=O)NCCCN2CCOCC2)c1 (stereo not given)	none
O=C1/C(=C/c2cccnc2)SC(=S)N1CC1CCCO1 (stereo not given)	none
O=c1[nH]c(CN2CCN(S(=O)(=O)c3ccccc3C(F)(F)F)CC2)nc2sc3c(c12)CCCC3	Rpn11 inh active | Rpn11 inh conf inactive | MMP-2 inh inactive | Thrombin FP inactive
CCn1nc(C(=O)OCC(=O)c2ccc3c(c2)OCCO3)c2ccccc2c1=O	none
N#Cc1ccccc1OCC(=O)NNC(=O)CCNC(=O)c1ccccc1	none (no result: UBC9 SUMO inh, TPT1 inh)
CN(C)S(=O)(=O)c1ccc(N)c([N+](=O)[O-])c1	none (no result: TPT1 inh)
CCOc1ccc(NC(=O)c2ccc(NC(=O)c3cn4c5c(c(N6CCN(C)CC6)c(F)cc5c3=O)OCC4C)cc2)cc1 (stereo not given)	Rpn11 inh active | Rpn11 inh conf inactive | MMP-2 inh inactive | Thrombin FP inactive
Cc1ccc(NC(=O)CN(C)C(=O)c2cccc(-n3cccc3)c2)cc1	Rpn11 inh active (no result: UBC9 SUMO inh, TPT1 inh) | Rpn11 inh conf 85 | MMP-2 inh inactive | Thrombin FP inactive
C/C(=N\OCC(=O)Nn1c(=O)[nH]c2ccccc2c1=O)c1ccccc1	none
O=C(Nc1nc(-c2ccco2)c(-c2ccco2)s1)c1cnccn1	none (no result: CSN inh, Rpn11 inh, SENP1 FRET inh, UBC9 SUMO inh, HNF4A DNA FP)
N#CC(C(=O)NCCc1ccccc1)c1nc2ccccc2nc1N1CCCCC1 (stereo not given)	Rpn11 inh active | Rpn11 inh conf inactive | MMP-2 inh inactive | Thrombin FP inactive
Cc1ccc2c(C)nc(/N=C(\N)NC(=O)N3c4ccccc4Sc4ccccc43)nc2c1	none
COc1ccc2[nH]c3c(=O)n(Cc4ccc(C(=O)N5CCCC5)cc4)c(=S)[nH]c3c2c1	none
COc1ccc(CN2C(=O)c3cccnc3C2Nc2ccc(C)cc2)cc1 (stereo not given)	Rpn11 inh active | Rpn11 inh conf inactive | MMP-2 inh inactive | Thrombin FP inactive
O=C1CS(=O)(=O)N(Cc2ccc(F)cc2)c2ccccc21	Rpn11 inh active (no result: UBC9 SUMO inh, TPT1 inh) | Rpn11 inh conf inactive | MMP-2 inh inactive | Thrombin FP inactive
COc1ccc(C2CC(c3ccccc3)=NN2C(=O)COC(=O)c2ccc(Cl)nc2)cc1 (stereo not given)	Rpn11 inh active | Rpn11 inh conf inactive | MMP-2 inh inactive | Thrombin FP inactive
CCOc1cc(/C=C2\SC(N)=NC2=O)ccc1O	Rpn11 inh active | Rpn11 inh conf inactive | MMP-2 inh inactive | Thrombin FP inactive
Cc1ccc(NC(=O)CCc2nc3sc4c(c3c(=O)[nH]2)CCCC4)nc1	Rpn11 inh active (no result: UBC9 SUMO inh) | Rpn11 inh conf 78.0 | MMP-2 inh inactive | Thrombin FP inactive
S=C(NNc1ccnc2cc(Cl)ccc12)Nc1ccc(Cl)cc1Cl	Rpn11 inh active | Rpn11 inh conf inactive | MMP-2 inh 47.9 | Thrombin FP inactive
COc1ccc(Cn2c(C)nc3c(c2=O)c2nc4ccccc4nc2n3Cc2ccco2)cc1	CSN inh 45, Rpn11 inh active (no result: UBC9 SUMO inh, TPT1 inh) | Rpn11 inh conf inactive | MMP-2 inh inactive | Thrombin FP inactive
CC[C@]12c3[nH]c4cc(-c5ccco5)ccc4c3CCN1C(=O)[C@@H](CC(=O)NCc1ccc(OC)c(OC)c1)C[C@@H]2C(=O)N1CCN(C(=O)C2CC2)CC1	none (no result: UBC9 SUMO inh, TPT1 inh)
COc1cccc(CNCc2cccc(Br)c2)c1OC	none
Cc1ccc(C2N(c3ccc(Cl)c(Cl)c3)C(=O)C3CCCN32)o1 (stereo not given)	none
CCn1c(O)c(/C=C/C=C/C=Nc2ccccc2)sc1=S	none
CC(OC(=O)/C=C/c1cccc(Cl)c1)C(=O)NC1CCCCC1C (stereo not given)	none (no result: UBC9 SUMO inh)
CN(CCCNC(=O)C1CCCN(S(=O)(=O)c2cnc[nH]2)C1)c1ccccc1 (stereo not given)	none
Cn1cnnc1SCC(=O)Nc1ccc2nc(SCc3cccc4ccccc34)sc2c1	none
CC1=C(C(=O)Nc2ccccc2Cl)C(c2ccc(N(C)C)cc2)NC(=O)N1 (stereo not given)	Rpn11 inh active | Rpn11 inh conf inactive | MMP-2 inh inactive | Thrombin FP inactive
COCCNC(=O)CN(CC1CCCO1)C(=O)CCC(=O)Nc1ccccn1 (stereo not given)	Rpn11 inh active | Rpn11 inh conf inactive | MMP-2 inh inactive | Thrombin FP inactive
COc1ccc(Cc2c(C(C)(C)C)nc3ccc(Cl)cn23)c(C)c1	Rpn11 inh active (no result: UBC9 SUMO inh, TPT1 inh) | Rpn11 inh conf 44 | MMP-2 inh inactive | Thrombin FP inactive
Cc1ccc(S(=O)(=O)Nc2cc(C)cn(Cc3ccccc3)c2=O)cc1	none
COc1ccccc1NC(=O)Nc1nc(CC(=O)Nc2cc(F)ccc2F)cs1	Rpn11 inh active (no result: UBC9 SUMO inh) | Rpn11 inh conf inactive | MMP-2 inh inactive | Thrombin FP inactive
Oc1nc(Nc2ccc(Cl)cc2Cl)sc1/C=C1\C=Nc2ccccc21	Rpn11 inh active | Rpn11 inh conf 60 | MMP-2 inh inactive | Thrombin FP 45
